This is a sample that favours compounds with a hit; in the whole collection about 12% have one here.
Wee1 degr inh: Wee1 degradation inhibitors, primary screen, cell-based, HeLa, Wee1K328M-luciferase, luminescence. Wee1-like protein kinase (Homo sapiens), P30291. HeLa Luc-Wee1K328M stability; 100% = proteasome inhibitor MG132 effect. reporter increase, % at 5 µM. 220,000 tested, 1.2% active. AID 1321, 2008;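 active = activation above the mean of all tested compounds plus 3 SD, set per screening run, cut at about 8.8% in these data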;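 note: cells exposed to compound for 20 h before luminescence read; 0% = DMSO alone and 100% = MG132 at 30 µM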
PKD1 kinase inh: inhibitors of human PKD1 kinase, biochemical, fluorescence polarization; AID 797, 2007; 200,000 tested, 0.056% active; inhibition, % (no concentration beside the values); PKD1 kinase fluorescence polarization assay
Arbovirus inh: antivirals against arbovirus infection, primary screen, cell-based, full library, 10K replicate subset; inhibition, % at 10 µM; arbovirus infection cell-based antiviral screen; 200,000 tested, 0.37% active; in the data active = inhibition above about 30%
Rad51 HR inh: human RAD51 strand exchange inhibitors, primary screen, biochemical, fluorescence; hRad51 DNA strand exchange, fluorescence dequenching; inhibition, % at 10 µM; 200,000 tested, 0.085% active; AID 1385, 2008;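 active = inhibition above 40% at the single screening dose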;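 note: 0% = DMSO control wells and 100% = blanks with heterologous ssDNA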
Target sequence (Q06609 whole entry, looked up): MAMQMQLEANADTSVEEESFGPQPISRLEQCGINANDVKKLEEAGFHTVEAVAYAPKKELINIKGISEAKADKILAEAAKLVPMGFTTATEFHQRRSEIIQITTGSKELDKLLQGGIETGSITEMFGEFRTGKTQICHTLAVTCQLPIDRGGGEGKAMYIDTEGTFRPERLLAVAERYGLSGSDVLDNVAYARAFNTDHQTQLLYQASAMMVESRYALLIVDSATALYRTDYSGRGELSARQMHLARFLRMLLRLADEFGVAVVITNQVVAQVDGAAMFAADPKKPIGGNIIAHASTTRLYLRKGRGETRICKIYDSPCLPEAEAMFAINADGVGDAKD
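Read-out basis: percent inhibition relative to plate controls and blanks / Assay system: human Rad51 nucleoprotein filaments preassembled on unlabelled ssDNA / Timing: filaments 15 min 37 °C, then compound 30 min / Control set: per-plate controls and blanks / Technique: fluorescence dequenching at 485/520 nm / Compound: 10 µM final, single point / Also added: Fluorescein- and BHQ1-tagged 47-mer duplex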
CHOP inh: inhibitors of CHOP promoter induction, primary screen, cell-based, unfolded protein response, luciferase reporter. AID 2732, 2010. 220,000 tested, 3.8% active. CHO-K1 CHOP-promoter luciferase, tunicamycin-induced, 15-18 h. inhibition, % at 10 µM;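 active = compounds that reduced the stress-induced luciferase reporter signal by more than about 70% of percent inhibition, limit read from the data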;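 note: 0% = tunicamycin plus vehicle and 100% = wells without tunicamycin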
Lmaj promast: Leishmania major promastigote growth inhibition, primary screen | 200,000 tested, 9% active | AID 1063, 2008 | inhibition, % at 10 µM | Leishmania major promastigotes, resazurin fluorescence viability;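 note: promastigotes grown with compound for 44 hours at 28 °C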
The depositor's hits bear a star; x = no result shown. Cut-off read from the data, not from the text of the source, unless noted: active = inhibition above about 50%; inactive = the rest.

SMILES	Wee1 degr inh	PKD1 kinase inh	Arbovirus inh	Rad51 HR inh	CHOP inh	Lmaj promast
Oc1c(CN2CCN(c3ccccn3)CC2)cc(Cl)c2cccnc12	-3.8	-6.1	-34.2	13.0	x	100.4*
COc1ccccc1Nc1nc(NCc2ccco2)nc(N)c1[N+](=O)[O-]	2.6	x	x	-6.7	34.3	x
O=C1C=C(Nc2ccc(Cl)cc2)CC(c2ccco2)C1 (configuration not stated)	-0.3	-5.0	-21.4	5.4	-5.9	-2.7
Cn1nc(C(=O)N2CCN(C(c3ccccc3)c3ccccc3)CC2)c2ccccc2c1=O	6.7	x	x	-27.0	13.0	x
CC(=O)N1CCN(c2ccc(C(N)=O)cc2[N+](=O)[O-])CC1	-2.4	-4.6	14.5	3.1	7.1	-8.3
COc1cnc(-c2ccccn2)nc1N(C)C	0.5	-6.8	-19.1	2.5	51.2	100.0*
CSc1nc(N2CCOCC2)c2ccccc2n1	-1.8	-2.4	-0.2	1.2	-17.5	50.6*
CC(C)N(Cc1ccccc1)C(=O)COC(=O)/C=C/c1cnc2ccccc2n1	-1.6	5.9	0.4	-2.9	7.2	-1.0
CCOC(=O)c1cc2c(ccn2C)n1Cc1ccccc1C	-1.9	-4.7	4.0	-2.5	70.3*	7.3
CCOC(=O)c1oc2ccccc2c1CN1CCCCC1	-1.3	-0.5	-0.3	x	-16.2	-4.1
COc1ccc(Nc2cccccc2=O)cc1	0.5	11.2	3.3	-3.2	4.7	-5.5
CCCCCCNC(=O)CCCCCNS(=O)(=O)c1ccc(Br)cc1	5.1	-6.2	2.9	6.5	26.6	1.9
CC(C)CN(/C=N/c1sc2c(c1C#N)CCCCC2)CC(C)C	4.3	0.7	14.2	x	73.5*	36.5
COC(=O)COc1cccc(NC(=O)c2cccs2)c1	0.1	0.3	3.9	5.5	1.3	60.6*
COc1ccc(C(=O)N/N=C(\C)CC(=O)Nc2cccc(C(F)(F)F)c2)cc1	-1.1	x	x	x	-6.3	x
CC(C)(C)SCCNC(=O)CN(c1ccc(F)cc1)S(=O)(=O)c1ccccc1	6.2	-2.7	-7.5	8.1	11.0	22.8
COc1cccc(C2=CC(c3ccc(OC)c(OC)c3OC)n3nnnc3N2)c1 (configuration not stated)	1.6	2.8	1.8	6.2	21.7	78.5*
Cn1c(=O)oc2cc(S(=O)(=O)Nc3ccc4c(c3)OCO4)ccc21	-0.7	8.4	-11.2	-18.5	-5.8	66.1*
CCCCOC(=O)C(C#N)c1nc2ccccc2nc1N1CCN(Cc2ccc3c(c2)OCO3)CC1 (configuration not stated)	1.4	13.2	-12.5	-9.3	19.1	69.2*
O=C(/C=C/c1cccc(O)c1)c1cccnc1	0.9	-3.0	-0.5	1.0	-44.1	98.6*
CCCCCNc1nc(N2CCCC2)c2c(c1C#N)CCN(C)C2	-0.8	1.4	-30.3	1.9	67.0	55.9*
O=C(NCc1ccc(F)cc1)C(=O)NCC1OCCN1C(=O)c1cccs1 (configuration not stated)	-1.1	-10.7	-1.2	6.4	11.5	-5.0
c1ccc(C2CCC3(CC2)Oc2ccccc2C2CC(c4cccnc4)=NN23)cc1 (configuration not stated)	8.7	5.6	-2.3	12.1	38.7	89.4*
COc1ccc(/C=C2/CCc3ccccc3C2=O)cc1CN1CCOCC1	-3.2	6.1	6.5	x	-67.3	82.4*
S=C(Nc1ccc(Cl)cc1)NC1CCN(Cc2ccccc2)CC1	-0.3	4.2	-19.0	-4.5	43.9	98.9*
SMILES	Wee1 degr inh	PKD1 kinase inh	Arbovirus inh	Rad51 HR inh	CHOP inh	Lmaj promast
CCC(=O)NC(c1cccc([N+](=O)[O-])c1)c1c(OC(C)=O)ccc2ccccc12 (configuration not stated)	1.8	-13.0	5.6	0.5	-3.3	79.9*
CCOc1ccc(CN2CCN(Cc3cccc4c3OCO4)CC2CCO)cc1 (configuration not stated)	0.7	-0.1	-6.4	-11.6	12.2	76.7*
O=C(C1=C[C@H](c2coc3ccccc3c2=O)C[C@H](OCCCCO)O1)N1CCOCC1	0.9	1.6	1.5	-0.9	-6.3	-6.9
Cc1ccc2c(c1)c(Sc1ccccc1)c(CC(=O)O)n2C	6.5	-3.4	31.0*	-2.8	34.8	48.9
COC(=O)Cc1ccc2sc(-c3ccccc3)nc2c1	3.1	0.1	-4.7	-2.8	5.3	6.3
Clc1cccc(NCc2cn3cccnc3n2)c1	2.0	0.2	0.5	-3.4	10.2	13.7
COC(=O)N/N=C/c1ccc(-c2cccc(Cl)c2)o1	0.7	-8.7	-7.8	1.7	11.2	61.1*
COc1cc(SC)ccc1C(=O)NCCOc1c(C)cc(C)cc1C	-0.9	2.0	-6.0	-5.2	91.2*	3.5
COC(=O)c1ccccc1NC(=O)c1sc(N)nc1C	-0.5	0.3	-6.8	-12.4	7.7	14.2
CC(C)(CO)NCc1cccc(OCc2ccc(Cl)cc2)c1	-3.1	-12.4	-29.4	x	-13.5	31.1
CCOCCCNC(=O)c1cc(=O)n(Cc2cccc(C)c2)c2ccccc12	-2.2	-2.0	8.8	0.1	2.5	22.1
COc1cccc(/C=C/C(=O)c2ccc(C)c([N+](=O)[O-])c2)c1	2.8	-6.2	-12.9	8.8	-59.2	76.2*
COc1ccc(C)cc1NC(=O)c1ccc([N+](=O)[O-])cc1[N+](=O)[O-]	1.1	-0.6	-1.1	3.0	15.0	52.5*
O=[N+]([O-])c1nn(-c2ccc3c(c2)OCCO3)n(O)c1=NC1CCCC1	-1.7	-7.2	-15.0	1.0	44.3	17.8
S=c1[nH]nc(-c2ccco2)n1/N=C/C(Cl)=C/c1ccccc1	1.6	x	x	5.3	-22.0	x
Cc1ccc2oc(=O)c3cc(C(=O)NCCCN4CCc5ccccc5C4)sc3c2c1	3.0	7.1	0.9	x	-5.2	-0.5

High-throughput results as filed in PubChem BioAssay.
